HTR1A agonist – human 5-HT1a receptor agonists, primary screen, cell-based, CHO, Ga15 NFAT-bla reporter. CHO 5-HT1a Ga15 NFAT-bla reporter, FRET ratio; 0% basal, 100% maximal reference agonist. 0.56% of 65,000 active. 5-hydroxytryptamine receptor 1A (Homo sapiens), P08908. activation, % at 10 µM. AID 567, 2006;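 active = activation above the screen-wide mean activation plus 3 SD, cut at about 19% in these data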;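 note: 0% = DMSO wells and 100% = 5-CT at EC100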
S1P1 ag pot – S1P1 agonists and agonism potentiators, primary screen, cell-based, primary and confirmation screens, CRE-bla reporter; Sphingosine 1-phosphate receptor 1 (Homo sapiens), P21453; S1P1 CRE-bla cells, forskolin, beta-lactamase FRET, potentiator mode; S1P1 agonist co-added at EC20, 2 nM; 100% = saturating reference agonist, 0% = basal; activation, % at 9.5 µM; 0.57% of 56,000 active;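 active = activation above a cutoff set at the mean activation of all tested compounds plus 3 SD, cut at about 54% in these data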;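 note: forskolin at 4 µM as EC80 and the EC20 agonist is SEW2871; 100% = SEW2871 at its EC100 plus forskolin at EC80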
5-HT1A blocker – human 5-HT1a receptor antagonists, primary screen, cell-based, CHO, Ga15 NFAT-bla reporter | 0.68% of 62,000 active | inhibition, % at 10 µM | AID 612, 2007 | 5-hydroxytryptamine receptor 1A (Homo sapiens), P08908 | CHO 5-HT1a Ga15 NFAT-bla reporter, antagonist mode;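 active = inhibition above the mean of all tested compounds plus 3 SD, cut at about 43% in these data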;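 note: receptor stimulated by 5-CT agonist at 100 nM near EC80; beta-lactamase reporter measured by ratiometric fluorescence of a cleavable substrate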
5HT1E ag – 5-HT1E receptor agonists, primary screen, cell-based, HTS. 5-hydroxytryptamine receptor 1E (Homo sapiens), P28566. CHO 5-HT1E Ga15 NFAT-bla reporter, FRET; 0% DMSO wells, 100% control agonist wells. activation, % at 6 µM. 0.69% of 65,000 active;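 active = activation above a set limit, the screen-wide mean activation plus 3 SD, cut at about 8.5% in these data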;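 note: 100% = positive control agonist at 1 µM giving full maximal response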
5HT1E antag – 5-HT1E receptor antagonists, primary screen, cell-based, HTS; 5-hydroxytryptamine receptor 1E (Homo sapiens), P28566; CHO 5-HT1E Ga15 NFAT-bla reporter, FRET, antagonist; inhibition, % at 6 µM; 0.99% of 65,000 active;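 active = inhibition above a set limit, the mean inhibition across every tested compound plus 3 SD, cut at about 29% in these data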;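 note: signal is the 460 over 535 nm emission ratio of beta-lactamase substrate; 0% = agonist plus DMSO wells and 100% = wells without agonist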
S1P3 agonist – human S1P3 receptor agonists, primary screen, cell-based, primary and confirmation, NFAT-BLA reporter; Sphingosine 1-phosphate receptor 3 (Homo sapiens), Q99500; S1P3 NFAT-BLA reporter cells, agonism, FRET ratio; relative to 1 µM S1P, basal subtracted; activation, % at 4.5 µM; 0.1% of 60,000 active; AID 373, 2006;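 active = activation above the screen-wide mean plus 3 SD, cut at about 4.5% in these data, passing the limit was not always enough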
Target sequence (Q99500 whole entry, looked up): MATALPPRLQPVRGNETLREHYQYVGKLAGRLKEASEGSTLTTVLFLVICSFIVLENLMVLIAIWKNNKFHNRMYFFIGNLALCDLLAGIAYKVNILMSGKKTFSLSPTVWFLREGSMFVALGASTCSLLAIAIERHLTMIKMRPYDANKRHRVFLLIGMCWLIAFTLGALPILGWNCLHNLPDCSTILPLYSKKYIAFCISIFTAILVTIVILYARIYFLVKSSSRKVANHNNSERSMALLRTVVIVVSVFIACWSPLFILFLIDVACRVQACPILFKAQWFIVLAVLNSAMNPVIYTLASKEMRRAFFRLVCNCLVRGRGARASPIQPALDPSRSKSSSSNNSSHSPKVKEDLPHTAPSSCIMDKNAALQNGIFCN
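Assay system: stable CHO line with human S1P3, Gα16, NFAT-BLA reporter; Detection: FRET β-lactamase substrate fluorescence, excitation 405 nm, 460/535 nm emission ratio, background-subtracted; Read-out: percent activation versus median 1 µM S1P response, basal-subtracted, per plate; Incubation: cells plated overnight, compound 4 h 37 °C, substrate 2 h RT.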
An asterisk follows results filed as active. Compounds with a hit are over-represented: about 2.9% of the library has one in this group of screens.

Results for CC(C)(C)OC(=O)NCCc1nnc(S(=O)(=O)Cc2ccc(Cl)cc2Cl)o1 ?
HTR1A agonist: 0; S1P1 ag pot: 46; 5-HT1A blocker: 69*; 5HT1E ag: -1; 5HT1E antag: 12; S1P3 agonist: -2

How did COc1ccc(NC(=O)C2CCCN(S(=O)(=O)c3cccnc3)C2)c(OC)c1 (stereo not drawn) do in these assays?
HTR1A agonist: -3; S1P1 ag pot: -8; 5-HT1A blocker: 4; 5HT1E ag: 1; 5HT1E antag: -1; S1P3 agonist: 0

What do the screens show for `O=C(c1ccccc1)N1CCN(CC2CC=CCC2)CC1` (stereo not drawn)?
HTR1A agonist: 0; S1P1 ag pot: 2; 5-HT1A blocker: -10; 5HT1E ag: 9.2*; 5HT1E antag: 2; S1P3 agonist: 1

How did O=C(Nc1cccnc1)C(Cc1ccccc1)n1cccc1 (stereo not drawn) do in these assays?
HTR1A agonist: -1; S1P1 ag pot: -1; 5-HT1A blocker: -6; 5HT1E ag: 0; 5HT1E antag: -4; S1P3 agonist: 1

How did Cc1cccc(C(=O)NCCN2CCN(c3ccccc3)CC2)c1 do in these assays?
HTR1A agonist: 52*; S1P1 ag pot: -5; 5-HT1A blocker: -278; 5HT1E ag: 0; 5HT1E antag: 3; S1P3 agonist: -1

Results for COc1ccccc1-n1cnc2cc(NCc3ccco3)ccc21 ?
HTR1A agonist: 0; S1P1 ag pot: 12; 5-HT1A blocker: 29; 5HT1E ag: -2; 5HT1E antag: 34*; S1P3 agonist: -1

What do the screens show for `COc1cccc(N2C(=O)C3C(C2=O)C2C=CC3C23CC3)c1` (stereo not drawn)?
HTR1A agonist: 0; S1P1 ag pot: -20; 5-HT1A blocker: -3; 5HT1E ag: 0; 5HT1E antag: 0; S1P3 agonist: -1

How did CCOc1cc(C(=O)CSc2nnc(CNc3ccc(Cl)cc3)o2)ccc1NC(=O)CC do in these assays?
HTR1A agonist: -2; S1P1 ag pot: 12; 5-HT1A blocker: 32; 5HT1E ag: 4; 5HT1E antag: 58*; S1P3 agonist: -1

How did CC(C)CCNC(=O)Cn1c(=O)oc2cc(S(=O)(=O)N3CCc4ccccc43)ccc21 do in these assays?
HTR1A agonist: 1; S1P1 ag pot: 10; 5-HT1A blocker: 30; 5HT1E ag: -1; 5HT1E antag: 35*; S1P3 agonist: -1

Results for CC(C)n1c(=NC(=O)c2ccco2)c(C#N)cc2c(=O)n3ccccc3cc21 ?
HTR1A agonist: 29*; S1P1 ag pot: -105; 5-HT1A blocker: -6; 5HT1E ag: 9.2*; 5HT1E antag: 4; S1P3 agonist: 2

What do the screens show for `CC(=O)Oc1ccc(N2C(=O)C3C(C2=O)C2(C)C=CC3(C)O2)cc1` (stereo not drawn)?
HTR1A agonist: -6; S1P1 ag pot: 135*; 5-HT1A blocker: 85*; 5HT1E ag: 0; 5HT1E antag: 64*; S1P3 agonist: -1

How did CCCOc1ccc2oc(=O)c3c(c2c1)CCCN3C(=O)CN(C)Cc1ccccc1 do in these assays?
HTR1A agonist: -2; S1P1 ag pot: -7; 5-HT1A blocker: 5; 5HT1E ag: 1; 5HT1E antag: -5; S1P3 agonist: -1

What do the screens show for `C/C=C(\C)CN1CCN(c2ccccc2F)CC1`?
HTR1A agonist: 2; 5-HT1A blocker: 0; 5HT1E ag: 8; 5HT1E antag: -6; S1P3 agonist: 0

How did COC(=O)c1ccc(-c2ccc(CNCC(O)c3ccccc3)o2)cc1 (stereo not drawn) do in these assays?
HTR1A agonist: 1; S1P1 ag pot: -32; 5-HT1A blocker: -6; 5HT1E ag: -1; 5HT1E antag: -8; S1P3 agonist: 1

Results for O=c1c2ccccc2nc(SCc2nc(-c3ccccc3)no2)n1-c1ccc(F)cc1 ?
HTR1A agonist: 20*; S1P1 ag pot: 3; 5-HT1A blocker: 13; 5HT1E ag: 0; 5HT1E antag: -2; S1P3 agonist: -2

What do the screens show for `CCOc1cc(S(=O)(=O)N2CCOCC2)ccc1F`?
HTR1A agonist: 4; S1P1 ag pot: 6; 5-HT1A blocker: -13; 5HT1E ag: 0; 5HT1E antag: -2; S1P3 agonist: 1

How did CCN(CC)c1ccc(NC(=O)c2cc(OC)cc(OC)c2)c(C)c1 do in these assays?
HTR1A agonist: -2; 5-HT1A blocker: 52*; 5HT1E ag: -1; 5HT1E antag: 42*; S1P3 agonist: -1

How did Cc1cccc(N(CC(=O)N2CCCC2)S(=O)(=O)c2ccccc2)c1 do in these assays?
HTR1A agonist: -1; S1P1 ag pot: 4; 5-HT1A blocker: 8; 5HT1E ag: -1; 5HT1E antag: 15; S1P3 agonist: 0

Results for Cn1nnc(-c2ccc(OCc3ccccc3F)cc2)n1 ?
HTR1A agonist: -2; 5-HT1A blocker: -12; 5HT1E ag: 13*; 5HT1E antag: 4; S1P3 agonist: 0

What do the screens show for `NC(=O)c1c(NC(=O)c2cccs2)sc2c1CCCCCC2`?
HTR1A agonist: 0; S1P1 ag pot: 12; 5-HT1A blocker: -3; 5HT1E ag: 11*; 5HT1E antag: -15; S1P3 agonist: 0

Results for Cc1ccc(-n2c(SCc3cn4ccsc4n3)nc3ccccc3c2=O)cc1 ?
HTR1A agonist: 3; S1P1 ag pot: 20; 5-HT1A blocker: 17; 5HT1E ag: 0; 5HT1E antag: 43*; S1P3 agonist: 1

How did CCN(CC(=O)NCc1ccc(F)cc1)CC(O)COCc1cccc(OC)c1 (stereo not drawn) do in these assays?
HTR1A agonist: -2; S1P1 ag pot: 6; 5-HT1A blocker: 12; 5HT1E ag: 0; 5HT1E antag: 0; S1P3 agonist: 0

What do the screens show for `Cc1nn(C)c(C)c1Sc1ccc(Br)cc1`?
HTR1A agonist: -3; S1P1 ag pot: 19; 5-HT1A blocker: 20; 5HT1E ag: -1; 5HT1E antag: 4; S1P3 agonist: -2

Results for O=C(COC(=O)C1CCCCC1)Nc1ccc(N2CCCCC2)cc1 ?
HTR1A agonist: -2; 5-HT1A blocker: -19; 5HT1E ag: 0; 5HT1E antag: -6

What do the screens show for `C=CCn1c(N)c(C(=O)OC(C)(C)C)c2nc3ccccc3nc21`?
HTR1A agonist: 4; S1P1 ag pot: -18; 5HT1E ag: 2; 5HT1E antag: 12; S1P3 agonist: -2

How did CC1(C)CC(=O)C(C=Nc2ccc(Cl)cn2)=C(O)C1 do in these assays?
HTR1A agonist: -1; S1P1 ag pot: 7; 5HT1E ag: -1; 5HT1E antag: 6; S1P3 agonist: -5

Source: PubChem (The Scripps Research Institute Molecular Screening Center)
